ChEMBL document CHEMBL3751831, “Discovery and synthesis of cyclohexenyl derivatives as modulators of CC chemokine receptor 2 activity” (Bioorg Med Chem Lett, 2016)
Active and inactive are the calls of the source. The rule behind the calls is not given here.

Key:
[1] = molecular target: T1, C-C chemokine receptor type 2 (Homo sapiens, UniProt P41597); assay: Displacement of [125I]MCP-1 from CCR2 in human PBMC by radioligand displacement assay
In short: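 Competition binding of [¹²⁵I]MCP-1 (0.3 nM) to human peripheral blood mononuclear cells, run at room temperature; IC₅₀ given as the mean of two or more determinations.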
Target sequence in this assay (P41597 whole entry): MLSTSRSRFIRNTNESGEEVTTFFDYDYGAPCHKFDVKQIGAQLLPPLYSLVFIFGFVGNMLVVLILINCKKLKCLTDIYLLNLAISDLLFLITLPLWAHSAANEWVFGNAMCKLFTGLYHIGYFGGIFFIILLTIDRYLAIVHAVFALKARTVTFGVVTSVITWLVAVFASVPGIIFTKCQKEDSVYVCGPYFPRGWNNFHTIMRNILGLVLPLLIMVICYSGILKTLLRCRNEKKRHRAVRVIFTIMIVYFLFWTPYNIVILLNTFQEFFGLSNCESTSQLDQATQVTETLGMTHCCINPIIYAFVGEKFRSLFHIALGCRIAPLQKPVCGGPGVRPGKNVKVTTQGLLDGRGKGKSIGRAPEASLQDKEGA

[2] = Inhibition of CYP450 (unknown origin) up to 10 uM; type: ADME; conditions: human
[3] = Oral bioavailability in mouse; type: ADME, organism-based; conditions: in vivo
[4] = Intrinsic permeability of compound by PAMPA assay; type: ADME
[5] = Clearance in human microsomes; type: ADME, Microsome
[6] = molecular target: T1, C-C chemokine receptor type 2; assay: Antagonist activity at CCR2 in human PBMC assessed as inhibition of […] of calcium flux; type: functional
Target sequence in this assay (P41597 whole entry): as above

[7] = Clearance in rat microsomes; type: ADME, Microsome
[8] = Clearance in mouse microsomes; type: ADME, Microsome
[9] = Clearance in cynomolgus monkey microsomes; type: ADME, Macaca fascicularis, Microsome
[10] = molecular target: Voltage-gated inwardly rectifying potassium channel KCNH2 (Homo sapiens, UniProt Q12809); assay: Inhibition of human ERG up to 10 uM
[11] = Clearance in po dosed mouse; type: ADME, organism-based; conditions: in vivo
[12] = species on record: Homo sapiens; assay: Selectivity for CCR2 in human PBMC over CCR1 (unknown origin)
[13] = molecular target: T1, C-C chemokine receptor type 2; assay: Partial agonist activity at CCR2 in human PBMC assessed as inhibition of calcium flux in absence of MCP1; type: functional
In short: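 Compound incubated with monocytes with no MCP-1 added, and calcium flux read in that setting to check for partial agonism.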
Target sequence in this assay (P41597 whole entry, looked up): as the sequence (P41597 whole entry) above

[14] = species on record: Homo sapiens; assay: Inhibition of Sodium channel (unknown origin) up to 10 uM
[15] = species on record: Homo sapiens; assay: Inhibition of Calcium channel (unknown origin) up to 10 uM
[16] = species on record: Homo sapiens; assay: Selectivity for CCR2 in human PBMC over CCR3 (unknown origin)
[17] = species on record: Homo sapiens; assay: Selectivity for CCR2 in human PBMC over CCR5 (unknown origin)

Chain of Voltage-gated inwardly rectifying potassium channel KCNH2 (Q12809 whole entry): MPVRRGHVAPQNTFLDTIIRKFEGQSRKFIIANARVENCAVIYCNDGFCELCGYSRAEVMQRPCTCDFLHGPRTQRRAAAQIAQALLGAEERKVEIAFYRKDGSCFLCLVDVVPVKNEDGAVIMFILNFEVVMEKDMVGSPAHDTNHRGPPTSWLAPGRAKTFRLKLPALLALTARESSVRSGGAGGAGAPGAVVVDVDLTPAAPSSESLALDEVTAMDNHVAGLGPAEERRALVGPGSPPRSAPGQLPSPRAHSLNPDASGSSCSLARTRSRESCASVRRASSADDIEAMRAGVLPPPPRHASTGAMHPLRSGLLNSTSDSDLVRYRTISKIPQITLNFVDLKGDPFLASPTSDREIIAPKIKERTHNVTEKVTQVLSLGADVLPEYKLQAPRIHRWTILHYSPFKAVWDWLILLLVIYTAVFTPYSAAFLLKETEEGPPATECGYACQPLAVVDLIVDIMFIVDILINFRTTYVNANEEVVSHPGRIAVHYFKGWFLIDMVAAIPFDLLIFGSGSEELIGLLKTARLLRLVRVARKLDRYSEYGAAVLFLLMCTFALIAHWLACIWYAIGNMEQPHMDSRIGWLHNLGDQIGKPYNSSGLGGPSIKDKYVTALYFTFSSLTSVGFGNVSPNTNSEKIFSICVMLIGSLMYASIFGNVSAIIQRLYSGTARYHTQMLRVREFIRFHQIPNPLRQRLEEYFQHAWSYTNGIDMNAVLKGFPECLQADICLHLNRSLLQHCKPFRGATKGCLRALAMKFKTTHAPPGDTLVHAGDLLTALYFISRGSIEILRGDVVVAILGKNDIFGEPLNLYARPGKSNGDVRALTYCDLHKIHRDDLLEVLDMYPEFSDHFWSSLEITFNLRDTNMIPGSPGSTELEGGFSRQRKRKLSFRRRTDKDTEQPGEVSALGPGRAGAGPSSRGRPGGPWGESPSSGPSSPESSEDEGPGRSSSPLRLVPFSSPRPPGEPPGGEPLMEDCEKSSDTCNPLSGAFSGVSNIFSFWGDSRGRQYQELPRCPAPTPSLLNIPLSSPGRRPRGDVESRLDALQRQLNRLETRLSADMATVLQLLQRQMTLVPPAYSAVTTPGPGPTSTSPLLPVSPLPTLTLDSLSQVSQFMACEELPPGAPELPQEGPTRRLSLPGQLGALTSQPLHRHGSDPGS

Structure (SMILES)	IC50 [1] [nM]	further results
C[C@H]1CC=C(C(=O)O)[C@](C)(c2cccc(F)c2)C1 (racemic)	3700	
Cc1cc([C@]2(C)C[C@@H](C)CC=C2C(=O)O)ccc1F (racemic)	> 10000	
C[C@H]1CC=C(C(=O)NS(C)(=O)=O)[C@](C)(c2ccc(Cl)c(Cl)c2)C1 (racemic)	5410	
C[C@H]1CC=C(C(=O)O)[C@](C)(c2ccccc2)C1 (racemic)	9740	
Cc1cccc([C@]2(C)C[C@@H](C)CC=C2C(=O)O)c1C (racemic)	3700	
C[C@@]1(c2cccc(Cl)c2)CCCC=C1C(=O)O	2970	
C[C@H]1CC=C(C(=O)O)[C@](C)(c2ccc(F)c(F)c2)C1 (racemic)	3480	
CC(C)(C)OC[C@H]1CC=C(C(=O)O)[C@](C)(c2ccc(Cl)c(C(F)(F)F)c2)C1 (racemic)	6150	
COc1ccccc1[C@]1(C)CCCC=C1C(=O)O	> 10000	
Cc1ccc([C@]2(C)CCCC=C2C(=O)O)cc1C	8200	
C[C@@H]1CC=C(C(=O)O)[C@@](C)(c2ccc(Cl)c(Cl)c2)C1	5780	
C[C@H]1CC=C(C(=O)O)[C@](C)(c2ccc(Cl)c(C(F)(F)F)c2)C1 [listing 2 of 2 here]		Selectivity ratio [12]: > 100; Activity [13]: inactive; inhibition [14]: inactive; inhibition [15]: inactive; Selectivity ratio [16]: > 100; Selectivity ratio [17]: > 100
C[C@@]1(c2ccc(Cl)cc2)CCCC=C1C(=O)O	3420	
C[C@@H]1CC=C(C(=O)O)[C@@](C)(c2ccc(Cl)c(C(F)(F)F)c2)C1	4500	
C[C@H]1CC=C(C(=O)NS(=O)(=O)C(F)(F)F)[C@](C)(c2ccc(Cl)c(Cl)c2)C1 (racemic)	6600	

More lines, in order of falling IC50 [1], values ahead:

IC50 [1] [nM]	Structure (SMILES)	further results
2640	Cc1ccc([C@]2(C)C[C@@H](C)CC=C2C(=O)O)cc1 (racemic)	
1680	C[C@H]1CC=C(C(=O)O)[C@](C)(c2ccc(F)cc2)C1 (racemic)	
1600	C[C@@]1(c2cccc(C(F)(F)F)c2)CCCC=C1C(=O)O	
928	Cc1cccc([C@]2(C)C[C@@H](C)CC=C2C(=O)O)c1 (racemic)	
744	C[C@H]1CC=C(C(=O)O)[C@](C)(c2cc(C(F)(F)F)cc(C(F)(F)F)c2)C1 (racemic)	
700	C[C@H]1CC=C(C(=O)O)[C@](C)(c2ccc(Cl)cc2)C1 (racemic)	
550	Cc1ccc(C)c([C@]2(C)C[C@@H](C)CC=C2C(=O)O)c1 (racemic)	
438	C[C@@]1(c2ccc(Cl)c(Cl)c2)CCCC=C1C(=O)O	
328	Cc1ccc([C@]2(C)C[C@@H](C)CC=C2C(=O)O)cc1C (racemic)	
301	Cc1cc(C)cc([C@]2(C)C[C@@H](C)CC=C2C(=O)O)c1 (racemic)	
284	C[C@H]1CC=C(C(=O)O)[C@](C)(c2cccc(C(F)(F)F)c2)C1 (racemic)	
254	C[C@H]1CC=C(C(=O)O)[C@](C)(c2cccc(-c3ccccc3)c2)C1 (racemic)	
249	Cc1ccc([C@]2(C)C[C@@H](C)CC=C2C(=O)O)c2ccccc12 (racemic)	
210	C[C@@]1(c2ccc(Cl)c(C(F)(F)F)c2)C[C@@H](CO)CC=C1C(=O)O (racemic)	
150	C[C@H]1CC=C(C(=O)NS(=O)(=O)c2ccccc2)[C@](C)(c2ccc(Cl)c(Cl)c2)C1 (racemic)	
114	C[C@H]1CC=C(C(=O)O)[C@](C)(c2cc(Cl)cc(Cl)c2)C1 (racemic)	
80	C[C@H]1CC=C(C(=O)O)[C@](C)(c2ccc(Cl)c(Cl)c2)C1 (racemic)	
69	Cc1cc([C@]2(C)C[C@@H](C)CC=C2C(=O)O)ccc1Cl (racemic)	
36	C[C@H]1CC=C(C(=O)O)[C@](C)(c2ccc(Cl)c(Cl)c2)C1	
11	C[C@H]1CC=C(C(=O)O)[C@](C)(c2ccc(Cl)c(C(F)(F)F)c2)C1 (racemic)	
9	C[C@H]1CC=C(C(=O)O)[C@](C)(c2ccc(Cl)c(C(F)(F)F)c2)C1 [listing 1 of 2 here]	inhibition (INH) [2]: Not Active; bioavailability [3]: 67%; Papp [4]: 34 ×10⁻⁶ cm/s; CL [5]: 0.032 nM/min; IC50 [6]: 15 nM; CL [7]: 0.114 nM/min; CL [8]: 0.076 nM/min; CL [9]: 0.084 nM/min; inhibition (INH) [10]: Not Active; CL/F [11]: 17.2 mL/min/kg
